These results are taken from ChEMBL document CHEMBL4138248, “Discovery of naphtho[1,2-d]oxazole derivatives as potential anti-HCV agents through inducing heme oxygenase-1 expression” (Eur J Med Chem, 2018).

For experiment [1], the system named is Hepatitis C virus. Put plainly: Antiviral activity against HCV infected in human Ava5 cells assessed as inhibition of viral RNA replication at 5 uM after 3 days by RT-qPCR method relative to control. In kind it is functional, Hepacivirus hominis. Conditions: Ava5, 72 h. The method, boiled down: (§1)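 Ava5 replicon cells were exposed to 5 or 20 μM for 3 days, starting from 10 mM DMSO stocks diluted in medium. HCV RNA was quantified by RT-qPCR against gapdh and expressed as % inhibition relative to untreated control. Ribavirin was the reference drug. Mean ± SD of three independent experiments.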

The subject of experiment [2] is Hepatitis C virus. Briefly: Antiviral activity against HCV infected in human Ava5 cells assessed as inhibition of viral RNA replication at 20 uM after 3 days by RT-qPCR method relative to control. It is filed as functional, Hepacivirus hominis. The settings on record: Ava5, 72 h. Put shortly: as §1
(In general: Real-time PCR tracks product formation cycle by cycle.)

Experiment [3] deals with Hepatitis C virus. Put plainly: Antiviral activity against HCV infected in human Ava5 cells assessed as inhibition of NS5B protein synthesis after 3 days by Western blot method. It is filed as functional, organism-based. The settings on record: Hepacivirus hominis. Put shortly:
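Ava5 cells, seeded at 5×10^4 per well and grown overnight, were treated for 3 days. Lysates were made in RIPA buffer and 10 µg protein was run on 10% SDS-PAGE. Blots were probed with anti-NS5B, with GAPDH as loading control.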

Experiment [4] in a line: Induction of HO1 (unknown origin) promoter activity expressed in human Ava5 cells transfected with pHO-1-Luc after 3 days. In kind it is cell-based. The method, boiled down:
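Ava5 cells were transfected with 0.5 µg pHO-1-Luc, with pCMV-SEAP (0.1 µg) co-transfected for normalization. Cells were then treated at various concentrations for 3 days, and luciferase was read in lysates. Mean ± SD of three independent experiments.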

Experiment [5] is filed under the species Homo sapiens. Briefly: Upregulation of HO-1 protein expression in human Ava5 cells after 3 days by Western blot method. It is filed as functional, cell-based. The method, boiled down: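 Ava5 cells were treated for 3 days at the indicated concentrations. Lysates (10 µg protein, 10% SDS-PAGE, PVDF) were probed with anti-HO-1 and anti-GAPDH.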
On the technique in general: A western blot detects proteins with antibodies after separation by electrophoresis.

The subject of experiment [6] is Hepatitis C virus. Briefly: Antiviral activity against HCV infected in human Ava5 cells assessed as inhibition of NS5B protein synthesis at 1 uM after 3 days in presence of HO-1 inhibitor SnPP by Western blot method. It is filed as functional, organism-based. Conditions: Hepacivirus hominis. Put shortly:
(§2)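 Ava5 cells were co-incubated for 3 days with test compound at 1 μM plus the HO-1 inhibitor SnPP (tin protoporphyrin IX) at 0–5 μM. Lysates went to western blot for NS5B and GAPDH. RNA went to RT-qPCR normalized to gapdh mRNA. Mean ± SD of three independent experiments.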

Experiment [7] concerns Hepatitis C virus. Put plainly: Antiviral activity against HCV infected in human Ava5 cells assessed as inhibition of viral RNA replication at 1 uM after 3 days in presence of HO-1 inhibitor SnPP by RT-qPCR method. In kind it is functional, organism-based. Conditions: Hepacivirus hominis. Put shortly: as §2
The species named for experiment [8] is Homo sapiens. Briefly: Effect on Nrf2 protein expression in human Ava5 cells at 0.5 to 1 uM after 3 days by Western blot method. In kind it is functional, cell-based. The method, boiled down: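 Ava5 cells were treated for 3 days at the indicated concentrations. Whole-cell lysates were immunoblotted with anti-Nrf2, anti-Keap-1, anti-bach1 and anti-GAPDH.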

Experiment [9] addresses T1, Heme oxygenase 1 (Homo sapiens) (UniProt P09601).
T1 sequence (whole entry): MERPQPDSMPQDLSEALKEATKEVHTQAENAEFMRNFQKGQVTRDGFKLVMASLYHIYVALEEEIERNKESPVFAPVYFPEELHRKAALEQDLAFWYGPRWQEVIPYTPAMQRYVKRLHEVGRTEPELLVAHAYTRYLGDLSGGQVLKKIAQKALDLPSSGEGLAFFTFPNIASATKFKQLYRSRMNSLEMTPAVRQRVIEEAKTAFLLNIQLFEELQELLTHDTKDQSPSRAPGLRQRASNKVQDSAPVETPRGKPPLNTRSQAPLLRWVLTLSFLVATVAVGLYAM
Put plainly: Induction of HO-1-mediated ISRE promoter activity in human Ava5 cells transfected with pISRE-Luc after 3 days. In kind it is cell-based. The method, boiled down:
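Ava5 cells carrying pISRE-Luc (ISRE-driven firefly luciferase) were treated for 3 days at increasing concentrations. Luciferase activity was read in cell lysates, normalized to co-transfected pCMV-SEAP.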

The target of experiment [10] is T1, Heme oxygenase 1 (Homo sapiens). Briefly: Induction of HO-1-mediated PKR mRNA expression in human Ava5 cells after 3 days by RT-qPCR method. It is filed as cell-based. The method, boiled down: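 Ava5 cells were treated for 3 days at the indicated concentrations. Target mRNAs were measured by RT-qPCR with specific primers and normalized to endogenous gapdh. Results are relative to DMSO-treated cells.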

Experiment [11] deals with T2, Transcription regulator protein BACH1 (Homo sapiens) (UniProt O14867).
T2 sequence (whole entry): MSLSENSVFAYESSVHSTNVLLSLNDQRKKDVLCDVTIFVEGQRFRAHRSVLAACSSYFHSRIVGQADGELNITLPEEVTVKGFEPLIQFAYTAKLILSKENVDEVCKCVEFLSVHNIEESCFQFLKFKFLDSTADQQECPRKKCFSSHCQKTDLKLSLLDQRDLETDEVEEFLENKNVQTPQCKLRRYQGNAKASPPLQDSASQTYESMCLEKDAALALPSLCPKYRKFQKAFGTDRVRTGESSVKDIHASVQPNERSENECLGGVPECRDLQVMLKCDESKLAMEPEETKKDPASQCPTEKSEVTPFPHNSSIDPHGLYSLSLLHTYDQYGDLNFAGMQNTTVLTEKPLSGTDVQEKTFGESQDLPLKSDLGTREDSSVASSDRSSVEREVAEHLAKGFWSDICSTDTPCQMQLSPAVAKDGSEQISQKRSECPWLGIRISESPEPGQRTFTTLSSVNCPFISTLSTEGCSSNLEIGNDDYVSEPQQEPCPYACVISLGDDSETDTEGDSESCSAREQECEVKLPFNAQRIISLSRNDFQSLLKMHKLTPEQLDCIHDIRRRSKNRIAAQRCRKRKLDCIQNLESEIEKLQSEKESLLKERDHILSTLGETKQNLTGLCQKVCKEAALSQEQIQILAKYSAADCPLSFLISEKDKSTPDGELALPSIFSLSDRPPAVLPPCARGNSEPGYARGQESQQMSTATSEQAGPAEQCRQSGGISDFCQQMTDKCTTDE
Put plainly: Reduction of bach-1 translocation into nucleus of human Ava5 cells after 3 days by Western blot method.

Molecules are shown by their SMILES. Activity calls are given as the source filed them. The calls are words filed in the database; no cut-off is given here.

Usually inhibition stands for the change of the read-out against control, counted positive when it falls.

For `COc1ccc(Nc2cc3oc(-c4ccco4)nc3c3ccccc23)cc1`, the inhibition at 5 µM with Hepatitis C virus [1] worked out at 92.1%. For the same compound, in the experiment with Hepatitis C virus [2], the inhibition at 20 µM was 94.6%. Also, the inhibition entry in the experiment on Hepatitis C virus [3] is “Dose-dependent effect”. The Activity entry (in experiment [4]; in the experiment listed under Homo sapiens [5]; in experiment [9]; in [10]; in experiment [11]) was “Dose-dependent effect” in each case. The inhibition result with Hepatitis C virus [6] and in the experiment with Hepatitis C virus [7] was “inactive” each time. The outcome in the experiment listed under Homo sapiens [8] was inactive.
